# Measurements as given in ChEMBL document CHEMBL3616442, “Unconventional Knoevenagel-type indoles: Synthesis and cell-based studies for the identification of pro-apoptotic agents” (Eur J Med Chem, 2015).
# Experiments:
# MT4 = assay: Antiproliferative activity against human MT4 cells after 96 hrs by MTT assay; type: functional, cell-based; settings: MT4, 96 h
# Procedure, shortened: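 Exponentially growing MT-4 cells (CD4+ human T-cells carrying integrated HTLV-1 genome), seeded at 1×10^5 cells/mL in RPMI-1640 with 10% FCS and antibiotics. Serial dilutions of compound (DMSO stock 100 mM, diluted in medium), 37 °C, 5% CO₂, 96 h. Viability read by MTT. 50% inhibition versus untreated controls by linear regression. Mean ± SD of three independent determinations.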
# CCRF-CEM = assay: Growth inhibition of human CCRF-CEM cells after 48 hrs by sulforhodamine B assay; type: functional
# Procedure, shortened: (§1)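 NCI 60-cell-line screen. Compounds tested at five 10-fold dilutions from 10^-4 to 10^-8 M. Cells exposed for the last 48 h of a 72 h incubation, growth estimated by sulforhodamine B protein assay. GI50 is the concentration giving 50% growth inhibition. Values beyond the tested range are expressed as greater or lesser than the extreme concentration.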
# HL-60(TB) = assay: Growth inhibition of human HL-60(TB) cells after 48 hrs by sulforhodamine B assay; type: functional; settings: HL-60, 48 h
# Procedure, shortened: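 NCI 60-cell-line screen, HL-60(TB) included. Compound given at five 10-fold dilutions from 10^-4 to 10^-8 M. Cells exposed for the last 48 h of a 72 h incubation. Growth or viability estimated by sulforhodamine B protein assay. GI50 is the concentration giving 50% growth inhibition. Values outside the tested range are reported as greater or less than the highest or lowest concentration.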
# K562 = assay: Growth inhibition of human K562 cells after 48 hrs by sulforhodamine B assay; type: functional; settings: K562, 48 h; procedure, shortened: as §1
# [1] = Growth inhibition of human MOLT4 cells after 48 hrs by sulforhodamine B assay; type: functional; settings: MOLT-4, 48 h; procedure, shortened: as §1
# [2] = Growth inhibition of human RPMI8226 cells after 48 hrs by sulforhodamine B assay; type: functional; settings: RPMI-8226, 48 h
# A549 = assay: Growth inhibition of human A549 cells after 48 hrs by sulforhodamine B assay; type: functional; settings: A549, 48 h; procedure, shortened: as §1
# [3] = Growth inhibition of human EKVX cells after 48 hrs by sulforhodamine B assay; type: functional; procedure, shortened: as §1
# HOP-62 = assay: Growth inhibition of human HOP62 cells after 48 hrs by sulforhodamine B assay; type: functional; settings: HOP-62, 48 h; procedure, shortened: as §1
# [4] = Growth inhibition of human HOP92 cells after 48 hrs by sulforhodamine B assay; type: functional; settings: HOP-92, 48 h; procedure, shortened: as §1
# NCI-H226 = assay: Growth inhibition of human NCI-H226 cells after 48 hrs by sulforhodamine B assay; type: functional; settings: NCI-H226, 48 h; procedure, shortened: as §1
# HCT-116 = assay: Growth inhibition of human HCT116 cells after 48 hrs by sulforhodamine B assay; type: functional; settings: HCT-116, 48 h; procedure, shortened: as §1
# HCT-15 = assay: Growth inhibition of human HCT15 cells after 48 hrs by sulforhodamine B assay; type: functional; settings: HCT-15, 48 h; procedure, shortened: as §1
# KM12 = assay: Growth inhibition of human KM12 cells after 48 hrs by sulforhodamine B assay; type: functional; settings: KM12, 48 h; procedure, shortened: as §1
# [5] = Growth inhibition of human SF295 cells after 48 hrs by sulforhodamine B assay; type: functional; settings: SF-295, 48 h
# [6] = Growth inhibition of human SF539 cells after 48 hrs by sulforhodamine B assay; type: functional; settings: SF-539, 48 h
# SNB-19 = assay: Growth inhibition of human SNB19 cells after 48 hrs by sulforhodamine B assay; type: functional; settings: SNB-19, 48 h
# U-251 = assay: Growth inhibition of human U251 cells after 48 hrs by sulforhodamine B assay; type: functional; settings: U-251, 48 h
# [7] = Growth inhibition of human LOXIMVI cells after 48 hrs by sulforhodamine B assay; type: functional; settings: LOX IMVI; procedure, shortened: as §1
# Malme-3M = assay: Growth inhibition of human MALME-3M cells after 48 hrs by sulforhodamine B assay; type: functional; procedure, shortened: as §1
# M14 = assay: Growth inhibition of human M14 cells after 48 hrs by sulforhodamine B assay; type: functional; settings: M14, 48 h; procedure, shortened: as §1
# SK-MEL-2 = assay: Growth inhibition of human SK-MEL-2 cells after 48 hrs by sulforhodamine B assay; type: functional; settings: SK-MEL-2, 48 h
# SK-MEL-5 = assay: Growth inhibition of human SK-MEL-5 cells after 48 hrs by sulforhodamine B assay; type: functional; settings: SK-MEL-5, 48 h
# UACC-257 = assay: Growth inhibition of human UACC257 cells after 48 hrs by sulforhodamine B assay; type: functional; settings: UACC-257, 48 h
# UACC-62 = assay: Growth inhibition of human UACC62 cells after 48 hrs by sulforhodamine B assay; type: functional; settings: UACC-62, 48 h
# OVCAR-3 = assay: Growth inhibition of human OVCAR3 cells after 48 hrs by sulforhodamine B assay; type: functional; settings: OVCAR-3, 48 h; procedure, shortened: as §1
# OVCAR-4 = assay: Growth inhibition of human OVCAR4 cells after 48 hrs by sulforhodamine B assay; type: functional; settings: OVCAR-4, 48 h; procedure, shortened: as §1
# OVCAR-5 = assay: Growth inhibition of human OVCAR5 cells after 48 hrs by sulforhodamine B assay; type: functional; settings: OVCAR-5, 48 h
# [8] = Growth inhibition of human NCI-ADR-RES cells after 48 hrs by sulforhodamine B assay; type: functional; procedure, shortened: as §1
# SK-OV-3 = assay: Growth inhibition of human SKOV3 cells after 48 hrs by sulforhodamine B assay; type: functional; settings: SK-OV-3, 48 h
# 786-0 = assay: Growth inhibition of human 786-0 cells after 48 hrs by sulforhodamine B assay; type: functional; settings: 786-0, 48 h; procedure, shortened: as §1
# ACHN = assay: Growth inhibition of human ACHN cells after 48 hrs by sulforhodamine B assay; type: functional; procedure, shortened: as §1
# CAKI-1 = assay: Growth inhibition of human CAKI-1 cells after 48 hrs by sulforhodamine B assay; type: functional; settings: CAKI-1, 48 h; procedure, shortened: as §1
# [9] = Growth inhibition of human RXF393 cells after 48 hrs by sulforhodamine B assay; type: functional; settings: RXF 393, 48 h
# SN12C = assay: Growth inhibition of human SN12C cells after 48 hrs by sulforhodamine B assay; type: functional
# TK-10 = assay: Growth inhibition of human TK10 cells after 48 hrs by sulforhodamine B assay; type: functional; settings: TK-10, 48 h
# UO-31 = assay: Growth inhibition of human UO31 cells after 48 hrs by sulforhodamine B assay; type: functional; settings: UO-31, 48 h
# PC-3 = assay: Growth inhibition of human PC3 cells after 48 hrs by sulforhodamine B assay; type: functional; settings: PC-3, 48 h
# DU-145 = assay: Growth inhibition of human DU145 cells after 48 hrs by sulforhodamine B assay; type: functional; settings: DU-145, 48 h; procedure, shortened: as §1
# MCF7 = assay: Growth inhibition of human MCF7 cells after 48 hrs by sulforhodamine B assay; type: functional; settings: MCF7, 48 h; procedure, shortened: as §1
# [10] = Growth inhibition of human BT549 cells after 48 hrs by sulforhodamine B assay; type: functional; settings: BT-549, 48 h; procedure, shortened: as §1
# T47D = assay: Growth inhibition of human T47D cells after 48 hrs by sulforhodamine B assay; type: functional
# MDA-MB-468 = assay: Growth inhibition of human MDA-MB-468 cells after 48 hrs by sulforhodamine B assay; type: functional; settings: MDA-MB-468, 48 h; procedure, shortened: as §1
compound,measurement,setting,value
COc1ccc(-c2[nH]c3ccccc3c2C=C(C#N)C#N)cc1,EC50,MT4,300 nM
same,GI50,CCRF-CEM,352 nM
same,GI50,HL-60(TB),271 nM
same,GI50,K562,343 nM
same,GI50,[1],578 nM
same,GI50,[2],490 nM
same,GI50,A549,700 nM
same,GI50,[3],656 nM
same,GI50,HOP-62,1200 nM
same,GI50,[4],1200 nM
same,GI50,NCI-H226,1100 nM
same,GI50,HCT-116,411 nM
same,GI50,HCT-15,593 nM
same,GI50,KM12,374 nM
same,GI50,[5],336 nM
same,GI50,[6],263 nM
same,GI50,SNB-19,1800 nM
same,GI50,U-251,483 nM
same,GI50,[7],1800 nM
same,GI50,Malme-3M,874 nM
same,GI50,M14,295 nM
same,GI50,SK-MEL-2,763 nM
same,GI50,SK-MEL-5,350 nM
same,GI50,UACC-257,424 nM
same,GI50,UACC-62,357 nM
same,GI50,OVCAR-3,265 nM
same,GI50,OVCAR-4,798 nM
same,GI50,OVCAR-5,1800 nM
same,GI50,[8],343 nM
same,GI50,SK-OV-3,445 nM
same,GI50,786-0,720 nM
same,GI50,ACHN,2300 nM
same,GI50,CAKI-1,679 nM
same,GI50,[9],518 nM
same,GI50,SN12C,1200 nM
same,GI50,TK-10,925 nM
same,GI50,UO-31,2800 nM
same,GI50,PC-3,547 nM
same,GI50,DU-145,484 nM
same,GI50,MCF7,347 nM
same,GI50,[10],769 nM
same,GI50,T47D,481 nM
same,GI50,MDA-MB-468,418 nM
CC(=O)/C(=C\c1c(-c2ccccc2)[nH]c2ccccc12)S(=O)(=O)c1ccccc1,EC50,MT4,400 nM
same,GI50,CCRF-CEM,1400 nM
same,GI50,HL-60(TB),1700 nM
same,GI50,K562,442 nM
same,GI50,[1],1600 nM
same,GI50,[2],2200 nM
same,GI50,A549,7200 nM
same,GI50,[3],3300 nM
same,GI50,HOP-62,1200 nM
same,GI50,[4],5900 nM
same,GI50,NCI-H226,1900 nM
same,GI50,HCT-116,754 nM
same,GI50,HCT-15,836 nM
same,GI50,KM12,1000 nM
same,GI50,[5],2400 nM
same,GI50,[6],1300 nM
same,GI50,SNB-19,6100 nM
same,GI50,U-251,1200 nM
same,GI50,[7],1400 nM
same,GI50,Malme-3M,2100 nM
same,GI50,M14,521 nM
same,GI50,SK-MEL-2,1400 nM
same,GI50,SK-MEL-5,832 nM
same,GI50,UACC-257,2200 nM
same,GI50,UACC-62,1000 nM
same,GI50,OVCAR-3,1600 nM
same,GI50,OVCAR-4,3700 nM
same,GI50,OVCAR-5,2000 nM
same,GI50,[8],520 nM
same,GI50,SK-OV-3,2900 nM
same,GI50,786-0,1600 nM
same,GI50,ACHN,1800 nM
same,GI50,CAKI-1,2400 nM
same,GI50,[9],1300 nM
same,GI50,SN12C,1900 nM
same,GI50,TK-10,3800 nM
same,GI50,UO-31,1600 nM
same,GI50,PC-3,2500 nM
same,GI50,DU-145,3000 nM
same,GI50,MCF7,945 nM
same,GI50,[10],1900 nM
same,GI50,T47D,1400 nM
same,GI50,MDA-MB-468,1700 nM
